According to ChEMBL document CHEMBL2062525, “Substituted 3-(5-imidazo[2,1-b]thiazolylmethylene)-2-indolinones and analogues: synthesis, cytotoxic activity, and study of the mechanism of action” (J Med Chem, 2012):
Calls of active or inactive are those of the source.

Columns and labels:
HT-29 [1] = experiment: Induction of cell cycle arrest in human HT-29 cells assessed as increase in p21 expression after 24 hrs by immunofluorescence confocal microscopy; assay type: functional, cell-based
Method in brief: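 On coverslips, HT-29 cells were treated 24 h, fixed with 3% paraformaldehyde, permeabilized with 70% ice-cold ethanol, stained with anti-p21 then FITC secondary (1 h, room temperature each), nuclei counterstained with PI; confocal microscopy; representative of three experiments.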

HT-29 [2] = experiment: Induction of apoptosis in human HT-29 cells assessed as chromatin condensation by propidium iodide staining method; assay type: functional, cell-based
Method in brief: (§1)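 HT-29 cells on glass coverslips (1×10^4 cells/cm2), treated 24 h; fixed in 3% paraformaldehyde, ethanol-permeabilized; nuclei stained with PI and viewed by laser scanning confocal microscopy for chromatin condensation and nuclear fragmentation; representative of three experiments.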

[3] = molecular target: Serine/threonine-protein kinase mTOR (Homo sapiens) (UniProt P42345); experiment: Inhibition of mTOR phosphorylation at ser2448 in human HeLa cells at 1 uM after 3 hrs by Western blotting analysis; assay type: cell-based
Method in brief: (§2)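 HeLa cells in RPMI 1640 with 10% FBS, treated 3 h at 1 μM. Lysates centrifuged 15,000 × g 15 min; 80 μg protein per lane by SDS-PAGE, nitrocellulose transfer, phospho-specific and total primary antibodies, peroxidase anti-rabbit secondary, ECL chemiluminescence.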

HT-29 [4] = experiment: Induction of apoptosis in human HT-29 cells assessed as increase in early apoptotic cells after 24 hrs by annexin-V-FLUOS and propidium iodide staining based flow cytometry (reference value: 3.9%); assay type: functional
[5] = Cytotoxicity against human breast cancer cells after 48 hrs; assay type: functional; details: Cancer cell lines
Method in brief: (§3)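 NCI 60-cell panel subpanel lines; compounds first screened at a single 10−5 M, then those passing threshold tested in five-concentration assay over 10−9 to 10−4 M (some to 10−3 M), 48 h exposure. Growth relative to untreated control measured as cell protein; GI50, TGI and LC50 derived; some values are means of two experiments.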

[6] = molecular target: MAP kinase p38 (Homo sapiens) (UniProt O15264+Q15759+Q16539+P53778); experiment: Inhibition of p38 phosphorylation at Thr180/Tyr182 in human HeLa cells at 1 uM after 3 hrs by Western blotting analysis; assay type: cell-based; method in brief: as §2
[7] = Cytotoxicity against human leukemia cells after 48 hrs; assay type: functional; details: Leukemia cell
Method in brief: (§4)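 NCI 60-cell panel (subpanels include leukemia and prostate). […] Percent growth relative to untreated control; some repeats averaged over two experiments.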

HT-29 [8] = experiment: Cell cycle arrest in human HT-29 cells assessed as increase of cell population at G2/M phase at 100 nM after 24 hrs by flow cytometry; assay type: functional, cell-based
Method in brief: (§5)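 HT-29 cells in RPMI 1640 with 10% FBS, 2 mM L-glutamine, 37 °C, 5% CO2; treated 24 h, DMSO 0.01% in medium. Fixed in 70% ethanol at −20 °C ≥12 h, RNase A (10 μg/mL) 30 min at 37 °C, DNA stained with PI (50 μg/mL), flow cytometry; one experiment representative of three.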

[9] = Cytotoxicity against human COLON cells after 48 hrs; assay type: functional; method in brief: as §3
HeLa = experiment: Inhibition of Akt phosphorylation at ser473 in human HeLa cells at 1 uM after 3 hrs by Western blotting analysis; assay type: cell-based; method in brief: as §2
HT-29 [10] = experiment: Induction of apoptosis in human HT-29 cells at 100 nM after 24 hrs by trypan blue exclusion assay; assay type: functional, cell-based
Method in brief: (§6)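 HT-29 cells plated at 2×10^4 cells/cm2, treated 24 h in triplicate (DMSO 0.01%; DMSO-only controls); viable cells counted by trypan blue exclusion; mean ± s.e.m. of three determinations.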

[11] = Cytotoxicity against human prostate cancer cells after 48 hrs; assay type: functional; details: Cancer cell lines; method in brief: as §4
[12] = Cytotoxicity against human melanoma cells after 48 hrs; assay type: functional; details: Melanoma cell; for CC50: read-out: LC50 (the source's name); method in brief: as §3
[13] = molecular target: AMP-activated protein kinase, AMPK (Homo sapiens) (UniProt P54646+O43741+P54619+Q9UGJ0+Q9Y478+Q13131+Q9UGI9); experiment: Inhibition of AMPK phosphorylation at Thr172 in human HeLa cells at 1 uM after 3 hrs by Western blotting analysis; assay type: cell-based; method in brief: as §2
Bos taurus = organism: Bos taurus; experiment: Displacement of [3H]colchicine from bovine brain tubulin at 5 uM after 10 mins
[14] = molecular target: c-Jun N-terminal kinase, JNK (Homo sapiens) (UniProt P45983+P53779+P45984); experiment: Inhibition of JNK phosphorylation at Thr183/Tyr185 in human HeLa cells at 1 uM after 3 hrs by Western blotting analysis; assay type: cell-based; method in brief: as §2
[15] = molecular target: Mitogen-activated protein kinase; ERK1/ERK2 (Homo sapiens) (UniProt P27361+P28482); experiment: Inhibition of ERK1/2 phosphorylation at Thr202/Tyr204 in human HeLa cells at 1 uM after 3 hrs by Western blotting analysis; assay type: cell-based; method in brief: as §2
HT-29 [16] = experiment: Induction of apoptosis in human HT-29 cells assessed as nuclear fragmentation by propidium iodide staining method; assay type: functional, cell-based; method in brief: as §1
[17] = Cytotoxicity against human ovarian cancer cells after 48 hrs; assay type: functional; details: Cancer cell lines; method in brief: as §3
HT-29 [18] = experiment: Induction of apoptosis in human HT-29 cells assessed as increase in caspase activity at 500 nM after 48 hrs by fluorometry; assay type: functional, cell-based
Method in brief: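 Cells exposed 48 h to 500 nM; DEVD-cleaving caspase (DEVDase) activity measured fluorometrically in cell extracts; mean ± s.e.m. of four determinations.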

NSCLC = experiment: Cytotoxicity against human NSCLC cells after 48 hrs; assay type: functional; method in brief: as §3
[19] = Cytotoxicity against human renal cancer cells after 48 hrs; assay type: functional; details: Cancer cell lines; for CC50: read-out: LC50 (the source's name); method in brief: as §3
[20] = Cytotoxicity against human CNS cancer cells after 48 hrs; assay type: functional; details: Cancer cell lines; method in brief: as §3
[21] = Inhibition of bovine brain tubulin assembly after 20 mins; parameters: species or system Bos taurus
HT-29 [22] = experiment: Induction of apoptosis in human HT-29 cells assessed as increase in mitochondrial ROS production by dihydroethidium staining based flow cytometry; assay type: functional, cell-based
Method in brief: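 ROS read-out: HT-29 cells treated 24 h with 500 nM, then loaded with 5 μM dihydroethidium for 30 min at 37 °C; superoxide-derived red fluorescence measured by flow cytometry with logarithmic amplification; representative of three to five experiments.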

HT-29 [23] = experiment: Induction of apoptosis in human HT-29 cells at 500 nM after 24 hrs by trypan blue exclusion assay; assay type: functional, cell-based; method in brief: as §6
HT-29 [24] = experiment: Induction of apoptosis in human HT-29 cells assessed as loss of mitochondrial membrane potential after 24 hrs by DiOC6 staining based fluorescence assay; assay type: functional, cell-based
Method in brief: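 Following 24 h treatment at 500 nM, HT-29 cells (1×10^6/mL) were stained with 4 nM DiOC6 for 40 min at 37 °C in the dark, counterstained with PI 5 μg/mL to exclude dead cells; fluorescence by flow cytometry; representative of three to five experiments.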

HT-29 [25] = experiment: Cell cycle arrest in human HT-29 cells assessed as increase of cell population at G2/M phase at 500 nM after 24 hrs by flow cytometry; assay type: functional, cell-based; method in brief: as §5
HT-29 [26] = experiment: Induction of apoptosis in human HT-29 cells assessed as increase in BAX level in mitochondria after 24 hrs by confocal laser microscopic analysis; assay type: functional, cell-based
Method in brief: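 HT-29 cells treated 24 h with 500 nM; loaded with 150 nM MitoTracker Red CM-H2XRos for 10 min at 37 °C, then fixed, permeabilized, probed with anti-Bax plus FITC secondary (1 h each, room temperature). Confocal microscopy; colocalization with mitochondria seen as orange pixels.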

Sequence of Mitogen-activated protein kinase; ERK1/ERK2 (Homo sapiens) (P27361 whole entry, looked up, the tested form may be a part): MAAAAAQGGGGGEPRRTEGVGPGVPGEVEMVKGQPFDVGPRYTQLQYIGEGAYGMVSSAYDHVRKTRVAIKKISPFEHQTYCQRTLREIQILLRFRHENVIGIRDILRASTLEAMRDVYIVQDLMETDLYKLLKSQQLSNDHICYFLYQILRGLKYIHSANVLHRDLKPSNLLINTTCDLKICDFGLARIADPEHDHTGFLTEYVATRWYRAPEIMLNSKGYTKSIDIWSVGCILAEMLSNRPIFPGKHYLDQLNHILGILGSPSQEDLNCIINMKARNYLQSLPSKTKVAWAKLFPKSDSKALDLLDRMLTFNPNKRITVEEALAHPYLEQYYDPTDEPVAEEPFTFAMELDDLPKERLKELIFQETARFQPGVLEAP
Sequence of Mitogen-activated protein kinase; ERK1/ERK2 (Homo sapiens) (P28482 whole entry, looked up, the tested form may be a part): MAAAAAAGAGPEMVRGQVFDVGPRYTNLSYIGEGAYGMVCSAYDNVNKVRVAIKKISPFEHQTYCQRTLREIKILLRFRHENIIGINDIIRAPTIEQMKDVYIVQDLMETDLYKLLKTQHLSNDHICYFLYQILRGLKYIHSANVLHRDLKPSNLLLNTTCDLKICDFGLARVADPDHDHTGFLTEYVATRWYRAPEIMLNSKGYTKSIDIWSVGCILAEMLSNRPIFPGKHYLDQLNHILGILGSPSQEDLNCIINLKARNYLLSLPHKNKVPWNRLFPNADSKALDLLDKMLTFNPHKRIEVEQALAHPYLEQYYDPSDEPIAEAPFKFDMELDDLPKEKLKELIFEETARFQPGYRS

COc1ccc2c(c1)/C(=C\c1c(-c3ccccn3)nc3sccn13)C(=O)N2
Activity (HT-29 [1]): Active
Activity (HT-29 [2]): Active
inhibition [3]: inactive
Activity (HT-29 [4]): 23%
GI50 [5]: 0.04 µM
LC50 [5]: 46.8 µM
TGI [5]: 8.32 µM
inhibition [6]: Active
GI50 [7]: 0.02 µM
Activity (HT-29 [8]): Active
LC50 (concentration giving 50% net cell kill) [9]: 15.1 µM
TGI [9]: 1.35 µM
inhibition (HeLa): Active
Activity (HT-29 [10]): Active
GI50 [11]: 0.03 µM
TGI [11]: 3.98 µM
GI50 [12]: 0.02 µM
TGI [12]: 6.76 µM
CC50 [12]: 38.9 µM
inhibition [13]: Active
inhibition (Bos taurus): 36%
inhibition [14]: Active
inhibition [15]: Active
Activity (HT-29 [16]): Active
GI50 [17]: 0.04 µM
LC50 (concentration killing 50% of starting cells) [17]: 17 µM
TGI [17]: 2.19 µM
Activity (HT-29 [18]): Active
GI50 (NSCLC): 0.11 µM
LC50 (NSCLC): 39.8 µM
TGI (NSCLC): 6.46 µM
GI50 [19]: 0.07 µM
TGI [19]: 4.68 µM
CC50 [19]: 28.8 µM
GI50 [20]: 0.03 µM
LC50 [20]: 34.7 µM
TGI [20]: 2.57 µM
IC50 [21]: 9.1 µM

COc1nc2sccn2c1/C=C1/C(=O)Nc2ccccc21
GI50 [5]: 0.28 µM
LC50 [5]: 91.2 µM
TGI [5]: 13.2 µM
GI50 [7]: 0.5 µM
LC50 (concentration killing 50% of cells) [7]: 60.3 µM
TGI [7]: 21.4 µM
GI50 [9]: 0.29 µM
LC50 (concentration giving 50% net cell kill) [9]: 89.1 µM
TGI [9]: 13.8 µM
GI50 [11]: 0.55 µM
TGI [11]: 29.5 µM
GI50 [12]: 0.47 µM
TGI [12]: 40.7 µM
CC50 [12]: 95.5 µM
inhibition (Bos taurus): 48%
GI50 [17]: 0.44 µM
TGI [17]: 20.4 µM
GI50 (NSCLC): 0.43 µM
LC50 (NSCLC): 93.3 µM
TGI (NSCLC): 51.3 µM
GI50 [19]: 0.54 µM
TGI [19]: 38.9 µM
GI50 [20]: 0.25 µM
LC50 [20]: 50.1 µM
TGI [20]: 7.94 µM
IC50 [21]: 3.7 µM

COc1ccc2c(c1)C(=Cc1c(OC)nc3sccn13)C(=O)N2 (mixture of isomers)
Activity (HT-29 [1]): Active
Activity (HT-29 [2]): Active
inhibition [3]: inactive
Activity (HT-29 [4]): 27%
GI50 [5]: 0.17 µM
TGI [5]: 34.7 µM
inhibition [6]: Active
GI50 [7]: 0.02 µM
LC50 (concentration killing 50% of cells) [7]: 91.2 µM
TGI [7]: 4.57 µM
Activity (HT-29 [8]): Active
LC50 (concentration giving 50% net cell kill) [9]: 66.1 µM
TGI [9]: 7.59 µM
inhibition (HeLa): Active
Activity (HT-29 [10]): Active
GI50 [11]: 0.05 µM
TGI [11]: 40.7 µM
GI50 [12]: 0.04 µM
TGI [12]: 20.9 µM
CC50 [12]: 81.3 µM
inhibition [13]: Active
inhibition (Bos taurus): 62%
inhibition [14]: Active
inhibition [15]: Active
Activity (HT-29 [16]): Active
GI50 [17]: 0.1 µM
TGI [17]: 12 µM
Activity (HT-29 [18]): Active
GI50 (NSCLC): 0.16 µM
TGI (NSCLC): 44.7 µM
GI50 [19]: 0.14 µM
TGI [19]: 31.6 µM
GI50 [20]: 0.04 µM
TGI [20]: 15.5 µM
IC50 [21]: 2.9 µM

Cc1cn2c(/C=C3/C(=O)Nc4c3ccc3ccccc43)c(C)nc2s1
Activity (HT-29 [1]): Active
Activity (HT-29 [2]): Active
inhibition [3]: inactive
Activity (HT-29 [22]): Active
Activity (HT-29 [4]): 12.5%
GI50 [5]: 0.18 µM
LC50 [5]: 50.1 µM
TGI [5]: 5.62 µM
inhibition [6]: inactive
TGI [7]: 53.7 µM
GI50 [9]: 0.11 µM
TGI [9]: 58.9 µM
inhibition (HeLa): inactive
Activity (HT-29 [10]): Active
Activity (HT-29 [23]): Active
GI50 [11]: 0.21 µM
TGI [11]: 16.2 µM
GI50 [12]: 0.14 µM
TGI [12]: 50.1 µM
inhibition [13]: inactive
inhibition (Bos taurus): 49%
inhibition [14]: inactive
Activity (HT-29 [24]): Active
inhibition [15]: inactive
Activity (HT-29 [16]): Active
Activity (HT-29 [25]): Active
GI50 [17]: 0.85 µM
LC50 (concentration killing 50% of starting cells) [17]: 74.1 µM
TGI [17]: 14.1 µM
Activity (HT-29 [18]): Active
GI50 (NSCLC): 0.31 µM
LC50 (NSCLC): 93.3 µM
TGI (NSCLC): 28.2 µM
Activity (HT-29 [26]): Active
GI50 [19]: 0.23 µM
TGI [19]: 12 µM
CC50 [19]: 70.8 µM
GI50 [20]: 0.17 µM
LC50 [20]: 74.1 µM
TGI [20]: 5.37 µM
IC50 [21]: 5.3 µM
